Data reported in ChEMBL document CHEMBL2029315 (Bioorg Med Chem Lett, 2012).
The source made the active and inactive calls. The rule behind the calls is not given here.

Columns and labels:
[1] = Binding affinity to PKC
[2] = test system: U-937; assay: Induction of human U937 cells attachment at 0.1 to 3000 nM treated for 24 hrs measured after 60 hrs; assay type: functional, cell-based
Method in brief: (§1)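 U937 cells were seeded, then treated 24 h later across a concentration series. Floating and attached cells were counted separately 60 h after treatment, giving proliferation and attachment read-outs. Data are mean ± SEM of five independent experiments.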

[3] = test system: U-937; assay: Antiproliferative activity against human U937 cells at 0.1 to 3000 nM after 60 hrs; assay type: functional, cell-based; method in brief: as §1
[4] = test system: K562; assay: Antiproliferative activity against human K562 cells after 60 hrs in presence of PMA; assay type: functional, cell-based
Method in brief: (§2)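 K562 or MV4-11 cells were seeded, then exposed to compound 24 h later alongside 10 nM PMA. Total cell number was counted 60 h after treatment. Data are mean ± SEM of three independent experiments.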

[5] = test system: MV4-11; assay: Antiproliferative activity against human MV411 cells after 60 hrs in presence of PMA; assay type: functional, cell-based; method in brief: as §2
[6] = target: T1, Protein kinase C epsilon type (Homo sapiens) (UniProt Q02156); assay: Modulation of PKCepsilon in human K562 cells assessed as […] after 24 hrs by Western blotting analysis; assay type: cell-based
T1 sequence (whole entry): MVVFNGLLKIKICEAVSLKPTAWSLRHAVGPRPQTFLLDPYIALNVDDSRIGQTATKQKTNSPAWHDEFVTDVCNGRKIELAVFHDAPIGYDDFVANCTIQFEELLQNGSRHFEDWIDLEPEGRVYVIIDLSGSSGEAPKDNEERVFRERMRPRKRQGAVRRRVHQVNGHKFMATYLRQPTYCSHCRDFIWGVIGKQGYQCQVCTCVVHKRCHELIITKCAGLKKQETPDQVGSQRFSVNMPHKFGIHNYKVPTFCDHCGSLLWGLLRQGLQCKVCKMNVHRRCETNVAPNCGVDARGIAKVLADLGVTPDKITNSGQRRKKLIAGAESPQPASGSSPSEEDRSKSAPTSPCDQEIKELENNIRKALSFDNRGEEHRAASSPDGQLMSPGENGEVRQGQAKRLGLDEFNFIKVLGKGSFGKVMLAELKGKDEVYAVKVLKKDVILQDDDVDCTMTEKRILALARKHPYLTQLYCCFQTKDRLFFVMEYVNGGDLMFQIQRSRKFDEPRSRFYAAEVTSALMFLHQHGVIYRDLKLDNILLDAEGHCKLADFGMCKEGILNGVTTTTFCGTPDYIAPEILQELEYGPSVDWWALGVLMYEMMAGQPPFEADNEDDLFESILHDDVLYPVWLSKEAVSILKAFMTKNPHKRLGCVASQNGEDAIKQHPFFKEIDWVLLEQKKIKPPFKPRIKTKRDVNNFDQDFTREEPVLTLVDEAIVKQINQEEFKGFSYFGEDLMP
Method in brief: (§3)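 K562 cells (150,000 cells/ml) treated 24 hr after plating with a dose range for 24 hr. Total cell lysates analysed by Western blot for C1 domain-containing proteins, with actin as loading control. Representative of three independent experiments.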

[7] = target: T2, Ras guanyl-releasing protein 3 (Homo sapiens) (UniProt Q8IV61); assay: Modulation of RASGRP3 in human K562 cells assessed as […] after 24 hrs by Western blotting analysis; assay type: cell-based; method in brief: as §3
T2 sequence (whole entry): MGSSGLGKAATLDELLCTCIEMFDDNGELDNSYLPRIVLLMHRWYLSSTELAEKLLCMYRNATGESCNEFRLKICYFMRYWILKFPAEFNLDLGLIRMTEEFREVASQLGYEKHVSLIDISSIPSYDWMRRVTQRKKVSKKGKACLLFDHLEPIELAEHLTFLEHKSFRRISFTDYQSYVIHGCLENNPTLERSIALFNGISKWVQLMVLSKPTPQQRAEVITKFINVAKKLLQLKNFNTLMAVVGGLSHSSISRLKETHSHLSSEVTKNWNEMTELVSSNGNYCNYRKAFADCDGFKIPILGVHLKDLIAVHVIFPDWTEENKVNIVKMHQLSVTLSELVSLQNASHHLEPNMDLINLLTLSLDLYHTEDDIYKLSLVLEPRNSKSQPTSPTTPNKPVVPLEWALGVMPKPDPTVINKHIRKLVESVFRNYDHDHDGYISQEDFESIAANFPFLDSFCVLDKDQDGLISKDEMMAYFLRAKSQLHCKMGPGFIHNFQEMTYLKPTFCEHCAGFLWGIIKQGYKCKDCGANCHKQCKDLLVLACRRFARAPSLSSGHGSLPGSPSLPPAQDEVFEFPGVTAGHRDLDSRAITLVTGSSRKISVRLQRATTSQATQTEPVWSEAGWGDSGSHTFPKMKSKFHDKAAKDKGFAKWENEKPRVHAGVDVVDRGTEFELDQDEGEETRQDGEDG

[8] = test system: K562; assay: Inhibition of PMA-induced human K562 cell attachment treated for 24 hrs measured after 60 hrs; assay type: functional, cell-based
[9] = test system: MV4-11; assay: Inhibition of PMA-induced human MV411 cell attachment treated for 24 hrs measured after 60 hrs; assay type: functional, cell-based
[10] = test system: K562; assay: Inhibition of bryostatin1-induced human K562 cell attachment treated for 24 hrs measured after 60 hrs; assay type: functional, cell-based
[11] = test system: MV4-11; assay: Inhibition of bryostatin1-induced human MV411 cell attachment treated for 24 hrs measured after 60 hrs; assay type: functional, cell-based
[12] = test system: K562; assay: Antiproliferative activity against human K562 cells after 60 hrs in presence of PMA
[13] = test system: MV4-11; assay: Antiproliferative activity against human MV411 cells after 60 hrs in presence of PMA
[14] = test system: U-937; assay: Induction of human U937 cells attachment at 0.1 to 1000 nM treated for 24 hrs measured after 60 hrs; assay type: functional, cell-based
Method in brief: (§4)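 Floating and attached cells counted 60 hr after treatment, giving proliferation (total count) and attachment. Mean ± SEM of five independent experiments.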

[15] = test system: U-937; assay: Antiproliferative activity against human U937 cells at 0.1 to 1000 nM after 60 hrs; assay type: functional, cell-based; method in brief: as §4
[16] = test system: U-937; assay: Inhibition of PMA-induced human U937 cell attachment treated for 24 hrs measured after 60 hrs; assay type: functional, cell-based; method in brief: as §4
[17] = test system: U-937; assay: Inhibition of PMA-induced human U937 cells antiproliferation activity after 60 hrs; assay type: functional, cell-based; method in brief: as §4
[18] = target: Protein kinase C beta type (Homo sapiens) (UniProt P05771); assay: Modulation of PKCbeta in human K562 cells assessed as protein down-regulation after 24 hrs by Western blotting analysis; assay type: cell-based; method in brief: as §3
[19] = target: Protein kinase C delta type (Homo sapiens) (UniProt Q05655); assay: Modulation of PKCdelta in human K562 cells assessed as protein down-regulation after 24 hrs by Western blotting analysis; assay type: cell-based; method in brief: as §3
Protein kinase C delta type (Homo sapiens), sequence (Q05655 whole entry, looked up): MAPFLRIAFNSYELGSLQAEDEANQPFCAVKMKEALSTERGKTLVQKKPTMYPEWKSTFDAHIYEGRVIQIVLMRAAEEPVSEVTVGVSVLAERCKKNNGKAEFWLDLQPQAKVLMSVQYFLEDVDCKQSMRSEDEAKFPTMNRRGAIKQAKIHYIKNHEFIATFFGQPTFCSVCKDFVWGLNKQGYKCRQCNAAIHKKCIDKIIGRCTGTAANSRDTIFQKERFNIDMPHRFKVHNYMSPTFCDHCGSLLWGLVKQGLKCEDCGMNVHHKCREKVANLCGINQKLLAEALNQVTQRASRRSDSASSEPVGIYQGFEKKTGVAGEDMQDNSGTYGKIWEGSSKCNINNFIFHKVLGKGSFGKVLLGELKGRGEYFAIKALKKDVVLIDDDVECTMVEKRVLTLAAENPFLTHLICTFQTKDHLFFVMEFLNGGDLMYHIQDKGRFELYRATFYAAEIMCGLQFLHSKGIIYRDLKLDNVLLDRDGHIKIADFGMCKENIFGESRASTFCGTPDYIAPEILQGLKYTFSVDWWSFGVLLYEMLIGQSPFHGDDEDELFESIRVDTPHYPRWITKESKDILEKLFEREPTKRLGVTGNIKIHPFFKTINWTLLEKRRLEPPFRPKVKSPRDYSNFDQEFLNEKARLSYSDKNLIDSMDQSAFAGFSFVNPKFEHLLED

Protein kinase C beta type (Homo sapiens), sequence (P05771 2-671 limits assumed): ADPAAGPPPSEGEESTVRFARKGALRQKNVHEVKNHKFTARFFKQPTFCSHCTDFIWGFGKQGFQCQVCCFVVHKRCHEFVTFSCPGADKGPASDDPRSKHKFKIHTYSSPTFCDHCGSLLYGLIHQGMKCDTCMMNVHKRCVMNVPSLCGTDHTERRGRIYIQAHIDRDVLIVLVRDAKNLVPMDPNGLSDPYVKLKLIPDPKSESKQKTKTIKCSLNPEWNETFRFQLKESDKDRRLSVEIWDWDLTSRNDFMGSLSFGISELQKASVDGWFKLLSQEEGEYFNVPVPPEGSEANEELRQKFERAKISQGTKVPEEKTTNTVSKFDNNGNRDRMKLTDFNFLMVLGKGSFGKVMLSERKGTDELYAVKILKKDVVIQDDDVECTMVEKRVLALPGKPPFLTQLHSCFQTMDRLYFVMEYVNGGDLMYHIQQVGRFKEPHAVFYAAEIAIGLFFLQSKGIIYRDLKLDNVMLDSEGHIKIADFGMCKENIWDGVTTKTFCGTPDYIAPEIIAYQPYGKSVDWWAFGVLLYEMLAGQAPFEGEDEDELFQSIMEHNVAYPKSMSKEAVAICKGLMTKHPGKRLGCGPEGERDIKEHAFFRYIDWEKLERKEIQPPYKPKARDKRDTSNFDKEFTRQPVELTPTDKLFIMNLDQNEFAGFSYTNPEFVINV

Structure (SMILES)	Ki [1] [nM]	Activity [2]	Activity [3]	Activity [4]	Activity [5]	Activity [6]	Activity [7]	inhibition [8]	inhibition [9]	inhibition [10]	inhibition [11]	Activity [12]	Activity [13]	Activity [14]	Activity [15]	inhibition [16]	inhibition [17]	Activity [18]	Activity [19]
C=C1C[C@H]2C[C@@H]3O[C@@H](CC(=C)C3(C)C)C[C@@H](O)CC(=O)O[C@@H]([C@@H](C)O)C[C@@H]3C/C(=C\C(=O)OC)[C@H](OC(=O)/C=C/C=C/CCC)[C@@](O)(O3)C(C)(C)/C=C/[C@@H](C1)O2	1.08	Active	Active	Dose-dependent effect	Dose-dependent effect	Active	Active	inactive	inactive	Active	Active	Dose-dependent effect	Dose-dependent effect	–	–	–	–	–	–
CCCCCCCCCCCCCC(=O)O[C@@H]1[C@@H](C)[C@@]2(O)[C@@H](C=C(CO)C[C@]3(O)C(=O)C(C)=C[C@@H]23)[C@@H]2C(C)(C)[C@]12OC(C)=O	–	–	–	–	–	Active	Active	–	–	–	–	–	–	Active	Active	–	–	–	–
CCC/C=C/C=C/C(=O)O[C@H]1/C(=C/C(=O)OC)C[C@H]2C[C@H]([C@@H](C)O)OC(=O)C[C@H](O)C[C@@H]3C[C@H](OC(C)=O)C(C)(C)[C@](O)(C[C@@H]4C/C(=C/C(=O)OC)C[C@H](/C=C/C(C)(C)[C@]1(O)O2)O4)O3	–	–	–	–	–	inactive	inactive	–	–	–	–	–	–	–	–	Dose-dependent effect	Dose-dependent effect	Active	Active
